Structures are written as SMILES.

The experiment concerns the target Xanthine dehydrogenase/oxidase (Homo sapiens, UniProt P47989). The experiment can be described thus: Inhibition of xanthine oxidase assessed as decrease in uric acid production by spectrophotometry. Summed up:
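Flavonoid at various concentrations with 50 µM xanthine, 0.2 mM hydroxylamine and 0.1 mM EDTA. Stopped with HCl, then uric acid read as absorbance at 290 nm against an enzyme-free blank. IC50 by linear regression.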

Sequence of Xanthine dehydrogenase/oxidase (P47989 whole entry): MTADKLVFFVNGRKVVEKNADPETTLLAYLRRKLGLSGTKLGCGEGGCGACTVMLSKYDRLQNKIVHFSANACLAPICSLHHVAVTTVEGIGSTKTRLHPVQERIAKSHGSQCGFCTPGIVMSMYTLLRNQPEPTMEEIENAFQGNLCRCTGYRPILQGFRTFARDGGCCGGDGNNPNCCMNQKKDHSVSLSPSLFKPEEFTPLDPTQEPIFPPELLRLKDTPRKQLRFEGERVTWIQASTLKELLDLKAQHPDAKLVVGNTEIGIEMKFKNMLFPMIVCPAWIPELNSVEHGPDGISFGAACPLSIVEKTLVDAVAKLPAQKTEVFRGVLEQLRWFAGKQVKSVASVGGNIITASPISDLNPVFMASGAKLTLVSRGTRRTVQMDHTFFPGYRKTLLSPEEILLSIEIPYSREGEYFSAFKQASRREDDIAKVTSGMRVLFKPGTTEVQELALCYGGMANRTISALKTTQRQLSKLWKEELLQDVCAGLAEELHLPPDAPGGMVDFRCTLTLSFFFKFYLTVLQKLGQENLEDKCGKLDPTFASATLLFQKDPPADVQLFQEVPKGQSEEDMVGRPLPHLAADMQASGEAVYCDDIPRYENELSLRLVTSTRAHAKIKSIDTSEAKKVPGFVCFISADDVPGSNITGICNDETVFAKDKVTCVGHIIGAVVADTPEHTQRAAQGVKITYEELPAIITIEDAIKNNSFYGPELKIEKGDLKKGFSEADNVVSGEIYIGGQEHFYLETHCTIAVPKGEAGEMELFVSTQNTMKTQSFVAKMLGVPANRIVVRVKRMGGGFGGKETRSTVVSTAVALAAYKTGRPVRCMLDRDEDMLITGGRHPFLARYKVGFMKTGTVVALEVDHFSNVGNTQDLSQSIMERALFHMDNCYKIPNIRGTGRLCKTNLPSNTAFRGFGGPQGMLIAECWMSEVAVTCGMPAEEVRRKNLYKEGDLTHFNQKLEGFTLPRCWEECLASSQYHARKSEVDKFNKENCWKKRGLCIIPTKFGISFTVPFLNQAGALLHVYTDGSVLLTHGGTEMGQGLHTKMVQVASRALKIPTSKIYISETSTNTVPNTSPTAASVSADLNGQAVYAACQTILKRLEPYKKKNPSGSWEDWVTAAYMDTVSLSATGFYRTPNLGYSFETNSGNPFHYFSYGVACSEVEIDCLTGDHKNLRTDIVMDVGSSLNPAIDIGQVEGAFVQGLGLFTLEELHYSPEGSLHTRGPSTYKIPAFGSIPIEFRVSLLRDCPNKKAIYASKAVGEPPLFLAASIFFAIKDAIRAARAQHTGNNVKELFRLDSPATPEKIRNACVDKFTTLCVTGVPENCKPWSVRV

In the case of `O=C(C=Cc1ccc(O)cc1)OC[C@H]1O[C@@H](Oc2c(-c3ccc(O)cc3)oc3cc(O)cc(=O)c-3c2O)[C@H](O)[C@@H](O)[C@@H]1O` [kaempferol-3-beta-D-(6-O-trans-p-coumaroyl)glucopyranoside], the IC50 was > 100 µM.
Next, `C[C@@H]1O[C@@H](Oc2c(-c3ccc(O)c(O)c3)oc3cc(O)cc(=O)c-3c2O)[C@H](O)[C@H](O)[C@H]1O`: > 100 µM.

The values above are taken from BindingDB's records for doi:10.1021/np970237h (University of Antwerp, 1998).
